Active and inactive are the calls of the source.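 The calls were made as follows, unless noted: active = viability at or under a set limit in both replicates, limit being median viability minus 3 SD (cut at about 48% in these data, passing the limit was not always enough); inconclusive = at or under the limit in just one replicate; inactive = at or above the limit in both replicates.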 Square brackets hold non-standard residues; d marks the D form. Peptide text beside a SMILES is read from it. ξ: configuration not given here. ξV = CC(C)C(N)C(=O)O
Experiments:
[1] = Her2 expression decrease, cell viability multiplex – SKBR3 breast tumor cells, AlphaScreen, ATP viability, primary screen (AID 461;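 active = Her2 level under about 52% in both replicate screens, with viability over 70% of control, limit read from the data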;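 as to Her2 level: lower value means less Her2 protein in the cells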;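 as to viability: percent of carrier control wells set as 100% viability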); details: SKBR3 Her2 protein level, 18-24 h, measured here: SKBR3 viability, ATP luminescence, at 10 µM
[2] = molecular target: Receptor tyrosine-protein kinase erbB-2 (Homo sapiens) (UniProt P04626); test: as above; details: 18-24 h, at 10 µM, stronger effect = lower value
[3] = reduced viability of SK-BR-3 breast cancer cells – cell-based, 24 h, human, pilot screen (AID 572;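 active = viability at or below 10% of carrier control in both of two separate runs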;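 also: compound exposure lasted between 18 and 24 h rather than exactly 24 h; 100% = carrier-treated control wells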); details: SK-BR-3 viability, CellTiter-Glo luminescence, at 10 µM, stronger effect = lower value
[4] = HUVEC growth inhibition – cell-based, human, primary screen (AID 575;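 active = viability at or below 30% in both replicate assays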;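 also: 100% = median of untreated cell wells with 0.1% DMSO on each plate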); details: HUVEC proliferation, CellTiter-Glo luminescence, 72 h; at 10 µM; stronger effect = lower value
Outline: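 Material: primary human umbilical vein endothelial cells / Schedule: 72 h exposure, 37 °C, 5% CO2, 30 min RT equilibration / Signal: ATP-based CellTiter-Glo luminescent read / Read-out basis: percent of median DMSO-control luminescence / Control set: 32 DMSO-only cell-control wells (high), 32 MePR drug-control wells (low) per plate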

[5] = H69AR cell proliferation blockers – human, duplicate replicates, primary screen (AID 580); details: H69AR lung tumor cells viability, ATP luminescence, 72 h; at 10 µM; stronger effect = lower value;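 also: 100% = mean luminescence of untreated wells and 0% = no signal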
[6] = MRP1 drug-resistance reversers in H69AR cells – cell-based, doxorubicin co-treatment, pilot screen (AID 601;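 active = viability loss from added drug above about 55%, and viability with drug at most 40%, in both replicates, limit read from the data, passing the limit was not always enough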); details: CellTiter-Glo, 72 h, at 10 µM; for differential viability (reversal): stronger effect = higher value
[7] = yeast transport mutant growth inhibition pilot in 384-well plates, post-Golgi transport modulator project (AID 636; in the data active = inhibition above about 31%); details: absorbance 615 nm, about 18 h, stronger effect = higher value
[8] = growth suppression of yeast trafficking mutant, preliminary HTS, modulators of trafficking downstream of Golgi apparatus project, 1536-format plate, OD 615 nm (AID 637; in the data active = inhibition above about 30%); details: yeast transport mutant growth, absorbance 615 nm, 18 h; stronger effect = higher value
[9] = H69AR cells + 2 uM doxorubicin, measured here: viability with 2 uM doxorubicin, stronger effect = lower value
[10] = H69AR cells, compound alone cytotoxicity

Sequence of Receptor tyrosine-protein kinase erbB-2 (Homo sapiens) (P04626 whole entry, looked up): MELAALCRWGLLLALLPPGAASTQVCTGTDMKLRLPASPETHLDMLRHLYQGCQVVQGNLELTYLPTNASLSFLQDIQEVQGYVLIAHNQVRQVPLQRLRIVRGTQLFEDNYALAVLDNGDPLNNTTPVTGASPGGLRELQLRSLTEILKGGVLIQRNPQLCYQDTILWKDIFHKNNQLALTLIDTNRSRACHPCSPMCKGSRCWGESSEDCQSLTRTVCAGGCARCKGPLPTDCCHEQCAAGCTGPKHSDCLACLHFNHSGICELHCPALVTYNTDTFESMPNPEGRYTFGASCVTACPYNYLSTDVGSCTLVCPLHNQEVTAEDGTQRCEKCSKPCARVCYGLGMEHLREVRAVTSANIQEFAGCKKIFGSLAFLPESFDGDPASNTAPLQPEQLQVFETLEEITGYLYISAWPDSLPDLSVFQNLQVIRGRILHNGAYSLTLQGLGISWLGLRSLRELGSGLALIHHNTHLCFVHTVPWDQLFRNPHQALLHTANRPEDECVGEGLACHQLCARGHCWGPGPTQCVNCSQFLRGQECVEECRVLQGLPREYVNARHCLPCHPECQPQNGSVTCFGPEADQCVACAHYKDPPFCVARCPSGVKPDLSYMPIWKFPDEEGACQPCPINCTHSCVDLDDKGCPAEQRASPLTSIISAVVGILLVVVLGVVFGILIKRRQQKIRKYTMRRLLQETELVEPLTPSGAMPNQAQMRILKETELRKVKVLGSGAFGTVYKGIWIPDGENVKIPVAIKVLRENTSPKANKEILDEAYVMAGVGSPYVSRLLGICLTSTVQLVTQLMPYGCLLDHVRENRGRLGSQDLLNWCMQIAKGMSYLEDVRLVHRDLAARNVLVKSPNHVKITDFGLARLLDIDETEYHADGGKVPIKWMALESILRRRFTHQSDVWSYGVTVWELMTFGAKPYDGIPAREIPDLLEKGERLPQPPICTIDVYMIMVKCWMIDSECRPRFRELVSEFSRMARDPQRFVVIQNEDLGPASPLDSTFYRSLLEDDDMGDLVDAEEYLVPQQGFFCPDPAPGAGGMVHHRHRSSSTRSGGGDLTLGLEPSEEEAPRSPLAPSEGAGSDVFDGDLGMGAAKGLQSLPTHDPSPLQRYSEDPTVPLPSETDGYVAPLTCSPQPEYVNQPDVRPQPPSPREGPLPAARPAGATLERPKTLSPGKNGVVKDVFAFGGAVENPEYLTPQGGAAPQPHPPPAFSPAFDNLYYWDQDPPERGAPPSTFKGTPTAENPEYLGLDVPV

Row | SMILES | viability [1] [%] | Her2 level [2] | viability [3] | viability [4] | viability [5] | differential viability (reversal) ([6]; H69AR cells + 2 uM doxorubicin) | viability [6, 9] [%] | viability [6, 10] [%] | inhibition [7] | inhibition [8]
1 | Cc1cc(C)cc(NC(=O)C2CCCN(S(=O)(=O)c3cnc[nH]3)C2)c1 (stereo not given) | 99 | 96% (inactive) | 99% (inactive) | 92.5% (inactive) | 88.6% (inactive) | -1.48% (inactive) | 90.1 | 88.6 | -4.27% (inactive) | 0.67% (inactive)
2 | CCN(CC)S(=O)(=O)c1ccc(N2CCCC2)c(C(=O)OCC(=O)/C(C#N)=C(\C)N)c1 | 91 | 92.5% (inactive) | 91% (inactive) | 66.7% (inactive) | 82.6% (inactive) | -11.1% (inactive) | 93.7 | 82.6 | -6.4% (inactive) | 1.97% (inactive)
3 | COCC(=O)N(Cc1cc2cc(OC)ccc2[nH]c1=O)c1ccccc1 | 104 | 112% (inactive) | 104% (inactive) | 90.3% (inactive) | 90.4% (inactive) | 3.91% (inactive) | 86.5 | 90.4 | -2.86% (inactive) | -6% (inactive)
4 | CCOC(=O)c1[nH]nc(N)c1NC(=O)c1ccc(Cl)cc1Cl | 79.5 | 120% (inactive) | 79.5% (inactive) | 89.9% (inactive) | 87.8% (inactive) | 3.99% (inactive) | 83.8 | 87.8 | 3.6% (inactive) | 8.89% (inactive)
5 | O=C(N1CCOCC1)N1CCC(NC(=O)C23CC4CC(CC(C4)C2)C3)CC1 | 90 | 88% (inactive) | 90% (inactive) | 99.6% (inactive) | 98.8% (inactive) | 8.44% (inactive) | 90.4 | 98.8 | -6% (inactive) | 4.84% (inactive)
6 | COc1ccc(CC(NC(C)=O)C(=O)NC2CCN(c3nc(C)cc(C)c3C#N)CC2)c(OC)c1 (stereo not given) | 102 | 100% (inactive) | 102% (inactive) | 117% (inactive) | 104% (inactive) | -0.69% (inactive) | 105 | 104 | -0.41% (inactive) | 2.17% (inactive)
7 | COC(=O)c1ccc(CNC(=O)CSc2nc3sc(C)c(C)c3c(=O)n2C)o1 | 93.5 | 102% (inactive) | 93.5% (inactive) | 97.5% (inactive) | 98.5% (inactive) | 15.5% (inactive) | 82.9 | 98.5 | 0.65% (inactive) | -4.33% (inactive)
8 | CCc1ccccc1NC(=O)CSc1nc2n[nH]c(C)c2c(=N)n1-c1ccc(OC)cc1 | 98.5 | 77.5% (inactive) | 98.5% (inactive) | 66.4% (inactive) | 80% (inactive) | -2.23% (inactive) | 82.3 | 80 | -5.92% (inactive) | 6.51% (inactive)
9 | CC(C)OC(=O)c1cc(=O)[nH]c2ccccc12 | 128 | 79% (inactive) | 128% (inactive) | 95.7% (inactive) | 102% (inactive) | 21.9% (inactive) | 80.7 | 102 | -2.47% (inactive) | -2.22% (inactive)
10 | CCN1CCN(S(=O)(=O)c2ccc(S(=O)(=O)N(CC)Cc3ccccc3)cc2)CC1 | 98 | 94% (inactive) | 98% (inactive) | 82.1% (inactive) | 91.9% (inactive) | -7.05% (inactive) | 99 | 91.9 | -4.27% (inactive) | -1.13% (inactive)
11 | COC(=O)c1ccc2ncccc2c1 | 110 | 131% (inactive) | 110% (inactive) | 111% (inactive) | 107% (inactive) | 7.81% (inactive) | 98.8 | 107 | -1.32% (inactive) | 7.7% (inactive)
12 | O=C1c2ccccc2C(O)(Cc2ccccc2)N1Cc1ccco1 (stereo not given) | 88.5 | 104% (inactive) | 88.5% (inactive) | 89% (inactive) | 95.7% (inactive) | 10.1% (inactive) | 85.6 | 95.7 | -2.37% (inactive) | -9.19% (inactive)
13 | CC(NC(=O)COc1ccc(Br)cc1)C(=O)O (stereo not given) | 108 | 114% (inactive) | 108% (inactive) | 104% (inactive) | 91.8% (inactive) | 4.2% (inactive) | 87.6 | 91.8 | -3.64% (inactive) | -2.33% (inactive)
14 | CCOC(=O)c1ccc(NC(=O)CSCc2ccco2)cc1 | 108 | 100% (inactive) | 108% (inactive) | 81.9% (inactive) | 87.7% (inactive) | 8.33% (inactive) | 79.4 | 87.7 | -5.45% (inactive) | -2.62% (inactive)
15 | O=C(NCCC1=CCCCC1)C1CCN(S(=O)(=O)c2cccc3nsnc23)CC1 | 104 | 92.5% (inactive) | 104% (inactive) | 58.5% (inactive) | 96.5% (inactive) | 14.2% (inactive) | 82.4 | 96.5 | -5.33% (inactive) | 0.98% (inactive)
16 | O=C(CSc1nnc2sc3ccccc3n12)c1ccco1 | 95 | 85.5% (inactive) | 95% (inactive) | 118% (inactive) | 102% (inactive) | 16.9% (inactive) | 85.3 | 102 | -4.46% (inactive) | -6% (inactive)
17 | C/C=C/Cn1c(Br)nc2c1c(=O)[nH]c(=O)n2C | 101 | 91% (inactive) | 101% (inactive) | 90.7% (inactive) | 93.5% (inactive) | 7.23% (inactive) | 86.3 | 93.5 | -6.53% (inactive) | 0.16% (inactive)
18 | Cc1cccc(C)c1NC(=O)N1CCN(C2CCCCC2)CC1 | 111 | 92.5% (inactive) | 111% (inactive) | 109% (inactive) | 104% (inactive) | 12.6% (inactive) | 91.6 | 104 | -8.03% (inactive) | -2.55% (inactive)
19 | COC(=O)c1cc(S(=O)(=O)N2CCC(C)CC2)ccc1F | 71 | 104% (inactive) | 71% (inactive) | 88.6% (inactive) | 88.2% (inactive) | -1.02% (inactive) | 89.2 | 88.2 | -3.51% (inactive) | 2.79% (inactive)
20 | CCCC1C(C#N)=C(N)Oc2n[nH]c(C(C)(C)C)c21 (stereo not given) | 106 | 99.5% (inactive) | 106% (inactive) | 95.1% (inactive) | 105% (inactive) | 11% (inactive) | 94.4 | 105 | -6.97% (inactive) | -7.58% (inactive)
21 | O=C(CS(=O)(=O)Cc1ccccc1)N1CCc2ccccc2C1 | 94.5 | 94.5% (inactive) | 94.5% (inactive) | 86.4% (inactive) | 101% (inactive) | 11.5% (inactive) | 89.4 | 101 | -5.6% (inactive) | -1.61% (inactive)
22 | O=C(Nc1ccccc1)N(O)c1ccc(Cl)cc1 | 93 | 79% (inactive) | 93% (inactive) | 88.5% (inactive) | 89.7% (inactive) | 11.8% (inactive) | 77.9 | 89.7 | -2.11% (inactive) | -4.5% (inactive)
23 | CS(=O)(=O)C1=C(O)C(=O)N(c2ccccc2)C1c1ccccc1 (stereo not given) | 109 | 106% (inactive) | 109% (inactive) | 104% (inactive) | 105% (inactive) | 10.3% (inactive) | 94.4 | 105 | -4.73% (inactive) | 0.33% (inactive)
24 | COC(=O)c1cc2ccsc2n1Cc1nc(-c2ccc(OC)cc2)oc1C | 85.5 | 82% (inactive) | 85.5% (inactive) | 67.5% (inactive) | 83.6% (inactive) | -12% (inactive) | 95.6 | 83.6 | 0.13% (inactive) | -4.67% (inactive)
25 | Cc1cccn2c(=O)c3cc(C#N)c(=NC(=O)c4cccnc4)n(CC4CCCO4)c3nc12 (stereo not given) | 92.5 | 108% (inactive) | 92.5% (inactive) | 94.4% (inactive) | 71.1% (inactive) | 27% (inactive) | 44.1 | 71.1 | -1.18% (inactive) | -9.35% (inactive)
26 | CC(C)CSc1nc2ccccc2n1CC(N)=O | 89.5 | 96% (inactive) | 89.5% (inactive) | 87.6% (inactive) | 93.4% (inactive) | 0.185% (inactive) | 93.2 | 93.4 | -0.38% (inactive) | 0.67% (inactive)
27 | O=C(c1ccc2c(c1)[nH]c(=S)n1c3ccccc3nc21)N1CCN(c2ncccn2)CC1 | 100 | 82% (inactive) | 100% (inactive) | 88.7% (inactive) | 96.3% (inactive) | 5.5% (inactive) | 90.8 | 96.3 | -3.95% (inactive) | 3.67% (inactive)
28 | Cc1ccc(S(=O)(=O)N(CC(=O)N2CCOCC2)CC(=O)N2CCOCC2)cc1 | 104 | 87% (inactive) | 104% (inactive) | 110% (inactive) | 107% (inactive) | 5.66% (inactive) | 101 | 107 | -4.87% (inactive) | 3.17% (inactive)
29 | CC(=O)NC(C(=O)NCC(N)=O)C(C)C (stereo not given) (Ac-[ξV]-Gly-NH2) | 90 | 104% (inactive) | 90% (inactive) | 100% (inactive) | 93.9% (inactive) | -1.82% (inactive) | 95.7 | 93.9 | -5.58% (inactive) | -9.05% (inactive)

— PubChem BioAssay
